TAAR1 antag: human TAAR1 antagonism | inhibition, % at 3 µM | CHO RD-HGA16 TAAR1, Fluo-8 calcium fluorescence, antagonist | 360,000 tested, 1.5% active | Q96RJ0;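 active means inhibition above a per-plate cutoff, the mean inhibition of test compounds on that plate plus 3 SD, cut at about 49% in these data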
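Material: RD-HGA16 CHO cells with stable hTAAR1 and Gα16; Dosing: single nominal final test compound concentration of 3 µM; Schedule: seeding 17-24 h prior, 75-min 37 °C, 30-min RT dye loading; Detection: kinetic Fluo-8 calcium fluorescence measurement; Measure: % inhibition from peak post-agonist over basal fluorescence ratio; Benchmarks: vehicle and agonist controls.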
OX1R antag-1: antagonists of human orexin 1 receptor; inhibition, % at 5 µM; CHO/OX1R cells, Fluo-8 calcium fluorescence, orexin A; O43613; 330,000 tested, 0.43% active;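 active means inhibition above its plate's threshold, mean inhibition of all tested compounds on the plate plus 3 SD, cut at about 37% in these data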
Target sequence (O43613 whole entry, looked up): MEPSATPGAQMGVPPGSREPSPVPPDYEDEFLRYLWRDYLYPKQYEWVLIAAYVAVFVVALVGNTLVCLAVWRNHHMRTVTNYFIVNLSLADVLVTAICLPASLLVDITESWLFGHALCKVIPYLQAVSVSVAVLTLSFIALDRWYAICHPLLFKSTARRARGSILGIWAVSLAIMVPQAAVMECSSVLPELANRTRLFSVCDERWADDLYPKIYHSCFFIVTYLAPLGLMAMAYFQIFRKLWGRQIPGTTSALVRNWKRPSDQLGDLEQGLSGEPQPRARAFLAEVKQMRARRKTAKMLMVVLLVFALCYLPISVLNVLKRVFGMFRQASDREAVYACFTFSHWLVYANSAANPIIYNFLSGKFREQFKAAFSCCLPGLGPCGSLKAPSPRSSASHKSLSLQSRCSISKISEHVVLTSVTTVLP
OX1R antag-2: blocks the human orexin 1 receptor | 330,000 tested, 1.8% active | OX1R-expressing cells, FRET antagonist read-out | inhibition, % at 6.6 µM; in the data active means inhibition mostly above about 38%, no sharp cut-off; inactive means mostly below about 40%
TAAR1 agonist: agonists of human TAAR1 | Q96RJ0 | activation, % at 3 µM | CHO RD-HGA16 TAAR1, Fluo-8 calcium fluorescence; vehicle wells 0%, saturating PEA agonist 100% | 360,000 tested, 0.99% active;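 active means activation above the mean activation of all test compounds in the run plus 3 SD, cut at about 38% in these data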
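Test system: RD-HGA16 (CHO) cells co-expressing Gα16 and hTAAR1; dosing: one-point dosing at 3 µM (nominal); timing: 17-24 h seeding, 75 min 37 °C dye, 30 min RT; signal: kinetic Fluo-8 calcium fluorescence; read-out basis: % activation relative to PEA EC100 response; controls: DMSO and PEA EC100; replicates: n 1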
CHO parental Ca: counter-screen: ATP calcium response change in parental CHO cells. parental CHO-K1, ATP-induced calcium, Fluo-8 fluorescence. inhibition, % at 5.6 µM. 330,000 tested, 0.63% active;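 active means inhibition above that plate's mean sample inhibition plus 3 SD, cut at about 26% in these data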
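Material: Parental CHO cells | Reagent: ATP | Compound dosing: Single nominal dose of 5.6 µM per compound | Detection: Intracellular calcium via Fluo-8 no-wash fluorescent dye | Read-out: % inhibition of ATP-induced calcium mobilization | Benchmarks: Low control ATP plus DMSO, high control DMSO only | Replicates: Singlicate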
Of the large screens only hits and unclear results are named; the others gave an inactive call; ! = a repeat was not active. Rows were chosen to be rich in hits. Some 4% of all compounds tested hit in one or more screens of this group.

COC(=O)Cc1c([C@H](C)[C@@H](OC)c2ccccc2Br)nnn1Cc1ccccc1	none (no result: OX1R antag-1, OX1R antag-2, CHO parental Ca)
CCOc1ccc(S(=O)(=O)Nc2ccc(C(=O)N3CC(C)OC(C)C3)cc2)cc1 (stereo not given)	TAAR1 agonist 56.7
CCOc1ccccc1CNC(=O)c1cc2oc3ccccc3c2n1CC	OX1R antag-2 52.6
O=C(Nc1cccc2c1CCCC2)c1ccccc1Br	CHO parental Ca 44
O=C(Nc1ccccc1NS(=O)(=O)c1ccc(F)cc1)C1CCCC1	OX1R antag-2 63
COc1ccccc1CCNS(=O)(=O)c1cc2c3c(c1)CCN3C(=O)CC2	none
COc1ccc2c(COC(=O)CC3Sc4ccccc4NC3=O)cc(=O)oc2c1 (stereo not given)	TAAR1 antag 54
Oc1[nH]c(=S)sc1C=C1N=c2ccccc2=N1	none
C=CCN1C(=O)c2n[nH]c(C(C)C)c2C1c1ccc(C)cc1 (stereo not given)	none (no result: OX1R antag-1, OX1R antag-2, CHO parental Ca)
O=C1c2ccccc2C(=O)C1c1ccnc2ccccc12	OX1R antag-2 69
NC(=O)c1cc(S(=O)(=O)Nc2ccc(OC(F)(F)F)cc2)cs1	none
Cn1cc(C(c2ccccn2)c2cn(C)c3ccccc23)c2ccccc21	TAAR1 agonist 41.1
O=C(CNC(=O)c1ccccc1)OCC(=O)c1c[nH]c2ccccc12	TAAR1 agonist 40
COc1ccc(S(=O)(=O)N(Cc2cccs2)C2CCCC2)cc1	OX1R antag-1 54.0, CHO parental Ca 44.2
COc1cccc(OCC(=O)Nc2ccncc2)c1	none
Cc1ccc([C@@H]2CC=C(C(=O)O)[C@H](c3ccc(Cl)cc3)N2S(=O)(=O)c2ccccc2C)cc1	OX1R antag-2 49.0
COc1ccc(CNC(=O)c2sc(=O)n(Cc3ccc(-c4ccccc4)cc3)c2C)cc1OC	TAAR1 antag 65.0 (no result: OX1R antag-1, OX1R antag-2, CHO parental Ca)
C[C@@H]1NC(=O)c2cc([N+](=O)[O-])cc(I)c2OCC[C@@H](C(=O)NC(CC(=O)O)C(N)=O)NC(=O)[C@H](CCC(=O)O)NC1=O (stereo not given in full)	OX1R antag-2 62 (no result: TAAR1 antag, TAAR1 agonist)
CC(=O)Nc1ccc(/C(C)=N/NS(=O)(=O)c2ccc(C)cc2)cc1	none
O=[N+]([O-])c1cccnc1Sc1ccc(F)cc1	none
COC(=O)C1CCCCN1C(=O)c1cc(COc2cccc3cccnc23)on1 (stereo not given)	none
CC(=O)N1C[C@H]2CON(C)[C@H]2C[C@H]1c1ccccc1-c1ccccc1	none (no result: OX1R antag-1, OX1R antag-2, CHO parental Ca)
CC(=O)c1ccc(N2CCN(S(=O)(=O)c3ccc4c(c3)CC(C)N4C(C)=O)CC2)cc1 (stereo not given)	OX1R antag-1 42
Cc1c(C(=O)Nc2ccccn2)oc2ccccc12	OX1R antag-2 52
Cc1nn(Cc2cccc(C(=O)N3CCCC(C)C3)c2)c(C)c1[N+](=O)[O-] (stereo not given)	none
COC(=O)[C@]12C[C@H](CC(=O)NCc3cccc(C(F)(F)F)c3)C(=O)N(Cc3ccccc3)C1=C[C@H](C(C)C)O[C@@H]2C1CC1	none (no result: OX1R antag-1, OX1R antag-2, CHO parental Ca)
O=C(COC(=O)CC1SC(N2CCCC2)=NC1=O)Nc1c(F)c(F)c(F)c(F)c1F (stereo not given)	none
CS(=O)(=O)c1ccc2nc(NC(=O)CS(=O)(=O)Cc3ccccc3)sc2c1	OX1R antag-2 71
COc1cc(NC(=O)c2cc(C)on2)cc(C(=O)Nc2cccc(C(F)(F)F)c2)c1	TAAR1 antag 54!
CCc1nc2ccc(C(=O)Nc3ccc(C(N)=O)cc3)cn2c1N(C)CCC(C)C	TAAR1 agonist 43.2 (no result: OX1R antag-1, OX1R antag-2, CHO parental Ca)
CC(=O)OCCn1c(=O)c2cc3c(=O)n(CCOC(C)=O)c(=O)c3cc2c1=O	OX1R antag-2 68
CCCCN1C(=O)C(CC(=O)NCc2cccs2)CC(C(=O)N(C(C)C)C(C)C)=C1C (stereo not given)	none (no result: OX1R antag-1, OX1R antag-2, CHO parental Ca)
CC1=NN(c2ccccc2)C(=O)/C1=C\N1CC(C)OC(C)C1 (stereo not given)	TAAR1 antag 70, TAAR1 agonist 98
O=C(c1ccc(S(=O)(=O)c2cccc(Cl)c2)c([N+](=O)[O-])c1)N1CCN(c2ccccn2)CC1	CHO parental Ca 33
CC1CC(C)CN(C(=O)COC(=O)c2ccc3c(c2)C(=O)N(Cc2ccco2)C3=O)C1 (stereo not given)	none
C[C@@H](O)CC#Cc1ccc2oc(=O)c(-n3cc(-c4ccsc4)nn3)cc2c1	none
O=C(NC(=Nc1nc2ccccc2o1)NC(=O)c1ccccc1)c1ccccc1	none
C[C@H](CO)N1C[C@H](C)[C@H](CN(C)C(=O)NC2CCCCC2)OCc2cnnn2CCCC1=O	none (no result: OX1R antag-1, OX1R antag-2, CHO parental Ca)
COc1ccc(CCNC(=O)c2cc(C(=O)c3cc(C)ccc3O)cn(CCc3ccc(OC)cc3)c2=O)cc1	TAAR1 antag 54
Cc1ccc(C2(c3ccccc3)NC(=O)N(CC(=O)NC3(C#N)CCCC3)C2=O)cc1C (stereo not given)	none
CC(=O)c1ccc(NC(=O)Nc2cccc(Cl)c2)cc1	OX1R antag-2 72.0, CHO parental Ca 37.6
CCc1ccc(-c2nc(CS(=O)CC(=O)NC3CCCCCC3)c(C)o2)cc1 (stereo not given)	none
CC(=O)N(C)c1ccc(N=NC2C(=O)N(C(N)=S)N=C2C)cc1 (stereo not given)	OX1R antag-2 62.3
CC(=O)Nc1ccc(NC(=O)Nc2cccc(Cl)c2)cc1	TAAR1 agonist 40.0
Cc1c(-n2cc(C(=O)c3cc(F)ccc3O)cc(C#N)c2=O)c(=O)n(-c2ccccc2)n1C	none
CC(C)(C)OC(=O)CNC(=O)c1nc[nH]c1C(=O)NCc1ccccc1	none
C=CCCC1CN(Cc2ccc(OC)cc2)S(=O)(=O)c2c(NCc3cc(OC)c(OC)c(OC)c3)cccc2O1 (stereo not given)	none (no result: OX1R antag-1, OX1R antag-2, CHO parental Ca)
CC(=O)OCC(OC(C)=O)C(OC(C)=O)C(OC(C)=O)C(=O)Nc1cccc(C)c1 (stereo not given)	none
C=C1[C@H](C)CN(S(=O)C(C)(C)C)[C@H]1CCO (stereo not given in full)	none (no result: OX1R antag-1, OX1R antag-2, CHO parental Ca)
CCN(CC(=O)Nc1c(F)cccc1F)C(=O)CN1C(=O)c2ccccc2C1=O	none
O=C(COC(=O)c1ccc(O)cc1)NCC1COc2ccccc2O1 (stereo not given)	none
C/C(=N\NC(=O)c1nnn(-c2nonc2N)c1CN(C)c1ccccc1)c1cccc(O)c1	OX1R antag-2 49
O=C(CCCCCn1c(=S)[nH]c2ccc(N3CCOCC3)cc2c1=O)NCc1ccccc1Cl	none
CCN(CC)S(=O)(=O)c1ccc(/C=C/C(=O)OCC(=O)Nc2cccnc2Cl)cc1	TAAR1 antag 49
CCn1c(=NC(=O)c2ccco2)sc2cccc(F)c21	OX1R antag-2 65
C/C(=N\NC(=O)c1nnn(-c2nonc2N)c1CN(C)c1ccccc1)c1ccc(O)cc1	none
CSc1cccc(NC(N)=O)c1	none
O=C(CCSCCC(=O)NN=Cc1ccccc1O)NN=Cc1ccccc1O	TAAR1 agonist 44 (no result: OX1R antag-1, OX1R antag-2, CHO parental Ca)
O=C(C1CCC1)N1CCN(Cc2ccccc2)CC1	none
Cc1c(C(=O)Nc2ccccc2)sc2nc(-c3ccccc3)cn12	TAAR1 antag 51

High-throughput results from PubChem BioAssay.
